Laboratory results taken from ChEMBL document CHEMBL3286157, “Polyketides from the cultured lichen mycobiont of a Vietnamese Pyrenula sp” (J Nat Prod, 2014).
Active and inactive are the calls of the source. The rule behind the calls is not given here.

How the values were obtained:
DNA polymerase beta = DNA polymerase beta (Rattus norvegicus, UniProt P06766); assay: (§1) Inhibition of rat recombinant DNA polymerase beta expressed in Escherichia coli JMpbeta5 cells assessed as incorporation of [3H]dTTP into poly(dA)/oligo(dT)18 DNA-template primer after 60 mins
Method in brief: (§2)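 Pol α from calf thymus, purified by immunoaffinity column. Rat pol β expressed in E. coli JMpβ5. Template-primer poly(dA)/oligo(dT)18 (A/T 2:1) with [3H]dTTP (43 Ci/mmol). Each enzyme (0.05 unit) was preincubated with compound for 10 min at 0 °C in 50 mM Tris-HCl pH 7.5 with 1 mM DTT, 50% glycerol and 0.1 mM EDTA. Reaction ran 60 min at 37 °C. Activity relative to no-inhibitor control; IC50 from dose-response curves.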

[1] = (§3) Inhibition of calf thymus DNA polymerase alpha assessed as incorporation of [3H]dTTP into poly(dA)/oligo(dT)18 DNA-template primer after 60 mins; parameters: species or system Bos taurus; method in brief: as §2
HCT-116 = assay: Cytotoxicity against human HCT116 cells assessed as inhibition of cell proliferation after 24 hrs by WST-1 assay; format: functional, cell-based; settings: HCT-116, 24 h
Method in brief: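 HCT116 cells from ATCC, grown in McCoy's 5A with 10% FBS, penicillin and streptomycin at 37 °C under 5% CO2. Plated at 1 × 10^4 cells per well with compound at 10 and 100 μM for 24 h. Viability read by WST-1. IC50 given as mean ± SD of five independent experiments.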

[2] = molecular target: DNA polymerase beta (Rattus norvegicus) (UniProt P06766); assay: Inhibition of rat recombinant DNA polymerase beta expressed in Escherichia coli JMpbeta5 cells assessed as incorporation of [3H]dTTP into poly(dA)/oligo(dT)18 DNA-template primer at 100 uM after 60 mins
Method in brief: (§4)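 Single-concentration screen at 100 μM. Compound was dissolved in DMSO and sonicated 30 s. Enzyme (0.05 unit of calf thymus pol α or E. coli-expressed rat pol β) was preincubated 10 min at 0 °C in Tris-HCl pH 7.5/DTT/glycerol/EDTA. Reaction with poly(dA)/oligo(dT)18 and [3H]dTTP ran 60 min at 37 °C. Activity given as percent of no-inhibitor control.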

Bos taurus [3] = species: Bos taurus; assay: Inhibition of calf thymus DNA polymerase alpha assessed as incorporation of [3H]dTTP into poly(dA)/oligo(dT)18 DNA-template primer at 100 uM after 60 mins; method in brief: as §4
[4] = molecular target: DNA polymerase beta (Rattus norvegicus) (UniProt P06766); assay: as §1; method in brief: as §2
Bos taurus [5] = species: Bos taurus; assay: as §3; method in brief: as §2

| SMILES | IC50 (DNA polymerase beta) [µM] | IC50 [1] [µM] | IC50 (HCT-116) [µM] | inhibition [2] | inhibition (Bos taurus [3]) | inhibition [4] | inhibition (Bos taurus [5]) |
| --- | --- | --- | --- | --- | --- | --- | --- |
| C[C@@]1(CO)[C@H](O)CC[C@@]2(C)[C@H]1CC[C@H]1C[C@@H]3C[C@@]12CC[C@]3(O)CO [APHIDICOLIN] | > 100 | 19.6 | 9 |  |  |  |  |
| Cc1cn([C@H]2CC[C@@H](COP(=O)(O)OP(=O)(O)OP(=O)(O)O)O2)c(=O)[nH]c1=O | 30.8 | > 100 | > 100 |  |  |  |  |
| CC[C@@H](C)[C@H]1O[C@H](/C=C/C=C/C(=O)O)[C@@H](O)[C@@]2(O)[C@@H]3CC=C(C)C[C@H]3C=C(C)[C@H]2[C@]1(C)O | > 100 | > 100 | > 100 | Active | Active |  |  |
| CC1=CC[C@H]2[C@@H]3[C@H](O)[C@@H](/C=C/C=C/C(=O)O)O[C@@H]4[C@H](C)CCO[C@@]4(C)[C@@H]3C(C)=C[C@@H]2C1 | 37.9 | 47.2 | 74.8 | Active | Active |  |  |
| CC[C@@H](C)[C@H]1O[C@]1(C)[C@@H]1C(C)=C[C@@H]2CC(C)=CC[C@H]2[C@@H]1/C=C/C=C/C=C/C(=O)O | 9.5 | 8.1 | 6.4 | Active | Active | Dose-dependent effect | Dose-dependent effect |
| CC1=CC[C@@H]2[C@H](C=C(C)[C@H]3[C@]4(C)OCC[C@@H](C)[C@H]4O[C@H](/C=C/C=C/C(=O)O)[C@@H](O)[C@@]23O)C1 | > 100 | > 100 | > 100 | Active | Active |  |  |
| C=C1[C@@H]([C@H](C)CC)O[C@H](/C=C/C=C/C(=O)O)[C@@H](O)[C@H]2[C@@H]3CC=C(C)C[C@H]3C=C(C)[C@@]12O | > 100 | > 100 | > 100 | Active | Active |  |  |
| C=C1[C@@H]2C(C)=C[C@@H]3CC(C)=CC[C@H]3[C@@H]2[C@H](O)[C@@H](/C=C/C=C/C(=O)O)O[C@@H]1[C@H](C)CC | 19.5 | 17.3 | 26.1 | Active | Active | Dose-dependent effect | Dose-dependent effect |
